Screens (PubChem)
KLF5 inhibitor – kruppel-like factor 5 inhibition; DLD-1 KLF5 promoter-luciferase reporter, luminescence; inhibition, % at 5 µM; hit rate 0.23% among 290,000; AID 1700;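 active = inhibition above a per-plate limit of that plate's mean compound inhibition plus 3 SD, cut at about 60% in these data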;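 note: 0% = DMSO wells and 100% = LY294002 at 200 µM; higher means less KLF5 promoter-driven luciferase light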
HIF activator – HIF pathway transcriptional activation; U2OS HRE-luciferase reporter, luminescence; normalized: DMSO 0%, desferrioxamine 100%; activation, % at 7.5 µM (by protocol); hit rate 0.32% among 300,000; AID 1910;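 active = mean activation of at least 10% of the iron chelator positive control signal, with at least half of replicates also reaching 10%; inconclusive = mean and replicate majority disagree about reaching 10%; inactive = mean and most replicates under 10%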
T cruzi inh – T. cruzi replication inhibition; T. cruzi beta-gal in NIH3T3, luminescence, 90 h; inhibition, % (no concentration beside the values); hit rate 1.4% among 300,000; AID 1885;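 active = mean inhibition across valid replicates above about 55%, limit read from the data; inconclusive = mean below that limit but half or more replicates reach it; inactive = mean below it, under half of replicates reach it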;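 note: signal also drops with host cell toxicity which is not excluded here; 0% = plate median of DMSO wells and 100% = zero luminescence signal; higher percent means less beta-gal luminescence so fewer parasites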
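Assay system: NIH/3T3 host cells with β-galactosidase reporter T. cruzi; input: 5,000 host fibroblasts per well; compound: single 50 nL compound addition per well in DMSO; timing: ≥90 h infection period, 3 h prior cell attachment; measured by: GalScreen β-gal luminescence, detergent lysis, 60 min; evaluation: percent inhibition of parasite-derived β-gal signal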
Beta apoptosis – beta cell apoptosis inhibition; hit rate 0.8% among 300,000; INS-1E cytokine-induced death, ATP luminescence, 48 h; percent of positive-control rescue, neutral wells zero; AID 435005; protection from apoptosis, % (concentration not given with the values);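 active = Every replicate reaches about 75%, or at least half do and their mean reaches it too, limit read from the data; inconclusive = At least half of replicates reach the limit but their mean does not; inactive = Under half of replicates reach the limit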;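 note: 0% = cytokine-treated negative control wells and 100% = positive control rescue; higher means more ATP so stronger rescue from cytokine killing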
A1 inh – inhibitors of the anti-apoptotic protein A1, read as caspase activation; MEF A1-2A-BIM cells, Caspase-Glo 3/7 luminescence, 3 h; percent of clofoctol response, vehicle zero; hit rate 0.066% among 330,000; caspase activation, % (no concentration beside the values);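 active = over half of replicate activation scores above 10%, or exactly half above 10 with the replicate mean above 10; inconclusive = replicate mean below 10 yet half the replicates above 10; inactive = over half of replicates below 10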
Active calls of the source: *; ? = inconclusive; nt = no result given. The list is not random: actives were taken first. Their share in the collection is about 2.3%.

SMILES	KLF5 inhibitor	HIF activator	T cruzi inh	Beta apoptosis	A1 inh
CCCCCCCn1c(=O)c(C(=O)OC)c(N)c2ccccc21	-16.4	0.2	18.1	nt	-1.1
CC1Cc2ccccc2N1Cc1cc(=O)c(OCC(=O)NCCc2ccccc2)co1 (centres undefined)	nt	-0.5	6.0	nt	-0.7
Cc1cccc(/C(N)=N/OC(=O)N2CCOCC2)c1	-50.2	0.7	59.9*	5.9	-4.0
CCCCCCc1cc2cc(-c3nnc(-c4ccccc4O)o3)c(=O)oc2cc1O	8.4	-0.2	8.4	106.4*	0.5
O=C(Nc1nc(-c2ccc(S(=O)(=O)N3CCCC3)cc2)cs1)c1cccs1	-31.8	nt	nt	nt	0.1
O=S(=O)(c1ccc(F)cc1)c1snnc1-c1ccccc1	19.6	-0.5	4.1	-8.7	0.6
O=C(OCn1ncc(Br)c(Br)c1=O)c1ccccc1Cl	8.5	1.8	58.6*	112.1*	-0.6
O=[N+]([O-])c1ccccc1OCCNCc1ccccc1	-4.1	-1.0	-30.1	-1.5	0.4
CC(=O)c1sc(NC(=O)C2(F)C(F)(F)C(F)(F)C(F)(F)C(F)(F)C2(F)F)nc1C	20.1	nt	-10.8	108.6*	-0.1
C#CCOCCOCCOCCNc1nc(N2CCN(C(=O)CCCCCCCCCCNC(=O)Cn3cc(C[C@@H](C)O)nn3)CC2)nc(N2CCN(C(=O)CCCCCCCCCCNC(=O)[C@H](CCCN=C(N)N)n3cc(C[C@@H](C)CC)nn3)CC2)n1	nt	-3.1	66.1*	60.6	0.0
CCc1ccc(C(=O)Cn2ncc(Cl)c(Cl)c2=O)cc1	-12.2	4.4	59.7*	-11.0	1.1
COc1ccc(OC)c(C2C(C(=O)c3ccco3)=C(O)C(=O)N2Cc2cccnc2)c1 (centres undefined)	-9.7	-0.1	-14.5	-6.3	0.2
Cc1ccc(-c2ccc(/C=C3\C(=O)ON=C3c3ccccc3)o2)c([N+](=O)[O-])c1	-30.0	1.8	-11.6	92.3*	1.3
Cc1ccc(C(=O)NCC(=O)OCc2c(F)cccc2Cl)s1	nt	nt	nt	-4.1	-0.8
CCCCN(C(=O)C1CCCC1)c1c(N)n(Cc2ccccc2)c(=O)[nH]c1=O	nt	nt	nt	-3.7	0.4
COc1ccc(Nc2nc(NCCN3CCOCC3)nc(Nc3ccc(OC)cc3)n2)cc1	-28.7	-3.1	9.6	1.9	0.8
Cc1nc(SCC(=O)Nc2nnc(C(C)C)s2)n[nH]1	-17.0	0.2	-11.2	-7.1	0.1
O=C(Nc1cccc(S(=O)(=O)Nc2ccc(Cl)cc2)c1)c1cc2c(s1)CCCC2	15.8	0.2	64.8*	11.8	0.5
Cc1ccccc1CS(=O)(=O)c1nnc([C@H](Cc2ccccc2)NC(=O)OC(C)(C)C)o1	6.7	-2.9	-25.6	93.2*	0.9
CCOc1ccc(CNc2nnnn2C)cc1	-20.2	0.0	5.9	nt	1.4
CCC1Oc2ccc(C)cc2N(CC(=O)NCCN2CCOCC2)C1=O (centres undefined)	20.9	-0.4	-2.4	-5.1	1.2
Cc1ccc(OCCCN(C)C)c(Br)c1	-19.1	0.1	25.7	-5.8	0.3
CCCCOc1ccc(CSC2=NCCN2)cc1[N+](=O)[O-]	-27.7	0.5	66.3*	-7.6	0.5
CCn1cc(/C=C(\NC(=O)c2ccc(OC)cc2)C(=O)N2CCOCC2)c2ccccc21	-17.8	0.5	-7.4	-11.0	-1.6
Cc1nc(SCc2nc3c([N+](=O)[O-])cccc3[nH]2)c2oc3ccccc3c2n1	nt	nt	nt	-7.4	17.4*
SMILES	KLF5 inhibitor	HIF activator	T cruzi inh	Beta apoptosis	A1 inh
CC(=O)Nc1ccc(NC(=O)CSc2ncc(C(=O)Nc3ccccc3)c(=O)n2C)cc1	nt	-14.1	-15.4	-12.1	-5.8
OC1CCCN(CC(O)COC(c2ccc(F)cc2)c2ccc(F)cc2)C1 (centres undefined)	-17.0	-23.4	0.7	-3.8	-0.5
O=C(CSc1nnc(NC(=O)C2CC2)s1)Nc1ccccc1C(F)(F)F	-25.9	-0.8	4.0	-5.3	0.3
CCOCCCNC(=O)c1ccc2c(c1)N=C(CC)c1cc(Br)ccc1S2	73.5*	0.4	36.5	29.7	3.5
CCOC(=O)C1(CCOc2ccccc2)CCN(Cc2cc(OC)c3c(c2)OCO3)CC1	-13.2	-0.5	60.4*	14.9	2.0
O=C(COc1ccc(Cl)cc1Cl)N1CCCN(C(=O)COc2ccc(Cl)cc2Cl)CC1	-7.9	-0.1	59.6*	16.8	1.3
Cc1ccc(C)c(N(C(=O)c2ccco2)C(C(=O)NC2CCCC2)c2ccco2)c1 (centres undefined)	11.9	-16.3	2.0	-1.2	-0.1
O=C(Nc1cccc(Cl)c1)Nc1csc([N+](=O)[O-])c1	-9.6	1.9	63.8*	126.2*	-0.8
Fc1ccccc1/C=N/Nc1nc(-c2ccccn2)nc2ccccc12	15.9	2.4	55.4*	104.9*	-0.1
Cc1ccc2nc(NC(=O)c3cccc(-c4cc5ccccc5oc4=O)c3)sc2c1	-45.5	0.5	63.7*	55.6	0.0
C=CC[n+]1c(-c2ccc(OCC)cc2)csc1NNC(=O)Nc1ccccc1	-20.9	1.1	20.9	98.8*	-0.5
O=C(CSc1nnc(NC(=O)c2ccccc2F)s1)NC1CC1	-106.7	0.5	-4.7	1.2	-1.2
O=C(CCNC(=O)C1CCN(S(=O)(=O)c2ccc(F)cc2)CC1)NCc1ccccc1	-28.2	-0.3	-12.9	-0.9	-2.0
CCCN(CCC)CCCNC(=S)Nc1ccc2nc(N3CCN(CC)CC3)cc(C)c2c1	3.8	0.5	38.2	-7.6	1.3
Cc1ccc(C)c(S(=O)(=O)Nc2cc(SCC(=O)O)c(O)c3ccccc23)c1	-21.8	nt	nt	129.5*	1.4
Cc1nn(-c2cc(N3CCCCCC3)ccc2[N+](=O)[O-])c(=O)c2ccccc12	-23.6	-0.1	24.6	-8.5	1.1
CCOc1cccc(C(=O)Nc2cccc(-c3nnc(-c4ccc(C)cc4)o3)c2)c1	-1.2	0.1	3.2	13.5	19.8*
O=C(CSc1nc(N2CCOCC2)nc(N2CCOCC2)n1)Nc1cccc(C(F)(F)F)c1	-16.2	-0.3	3.1	nt	0.3
Cc1cccc(C(=O)Nc2ccc(C(=O)/C=C/c3cccnc3)cc2)c1	-27.5	5.4	34.9	100.7*	-2.8
CCCCN(CCCC)C(=O)c1cc(Cl)ccc1[N+](=O)[O-]	-14.6	0.1	-17.5	6.7	0.7
N#C/C(=C\c1ccc(N2CCCCC2)c([N+](=O)[O-])c1)c1nn(-c2ccccc2)c(N)c1C#N	-10.1	-0.1	62.2*	28.0	0.1
CCOC(=O)c1c(NC(=S)NNS(=O)(=O)c2ccc(Br)cc2)sc2c1CCCCC2	-15.6	0.2	-4.1	2.2	0.1
O=C(O)COc1ccc(/C=C/c2nc3ccc([N+](=O)[O-])cc3s2)cc1	-34.4	-0.1	56.5*	-3.8	0.1
CCOc1cc(-c2sc(Nc3ccc(CC)cc3)n[n+]2-c2ccccc2)ccc1OC	nt	nt	nt	1.8	1.2
COCCCOc1cc(NCc2ccccc2)c2ncn(C(C)C)c2c1	nt	nt	nt	0.7	-0.9
CC(C)NCC(O)COC1CCC(C(C)(C)C)CC1 (centres undefined)	-15.5	-0.8	57.0*	0.2	0.1
Cn1cc(Cl)c(C(=O)OCC(=O)c2ccccc2)n1	-36.2	0.2	-15.0	-1.4	-1.6
CC(C)NC(=O)c1sc2nc3c(c(-c4cccs4)c2c1N)CN(C)CC3	-44.1	0.4	56.5*	-13.9	0.8
